Reference: ChEMBL document CHEMBL4354800, “Amphiphilic nebramine-based hybrids Rescue legacy antibiotics from intrinsic resistance in multidrug-resistant Gram-negative bacilli” (Eur J Med Chem, 2019)
Activity calls are given as the source filed them. No cut-off for these calls is given here.

Tests used:
Pseudomonas aeruginosa [1] = experiment: Disruption of proton gradient in Pseudomonas aeruginosa PAO1 membrane assessed as inhibition of tetracycline uptake at 25 uM measured every 1 min for 30 mins by fluorescence based assay; format: organism-based; conditions: Bacterial membrane
Pseudomonas aeruginosa [2] = experiment: Increase in tetracycline uptake in Pseudomonas aeruginosa PAO1 membrane at 25 uM measured every 1 min for 30 mins by fluorescence based assay; format: organism-based; conditions: Bacterial membrane
Procedure, shortened: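 P. aeruginosa PAO1 was grown to OD600 0.6, washed, and resuspended in ¼ volume of 10 mM HEPES, pH 7.2. Cells received varying compound concentrations together with fixed tetracycline. Fluorescence (ex 405 nm, em 535 nm) was recorded every 1 min for 30 min at room temperature. Experiments were done in triplicate and averages reported.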

Pseudomonas aeruginosa [3] = experiment: Antimicrobial activity against XDR Pseudomonas aeruginosa PA264 infected in Galleria mellonella larvae assessed as survival rate at 25 mg/kg administered 2 hrs post-inoculation measured after 24 hrs relative to control; format: functional, organism-based
[4] = Toxicity in Galleria mellonella larvae assessed as tolerability by measuring larvae deaths at 75 mg/kg incubated for 96 hrs relative to control; format: organism-based; conditions: in vivo
[5] = Toxicity in Galleria mellonella larvae assessed as tolerability by measuring larvae deaths at 100 mg/kg incubated for 96 hrs relative to control; format: organism-based; conditions: in vivo

N#CC(C#N)=NNc1cccc(Cl)c1
inhibition (Pseudomonas aeruginosa [1]): Active

COLISTIN [listing 1 of 2 here]
Activity (Pseudomonas aeruginosa [2]): Active
Survival (Pseudomonas aeruginosa [3]): 0%

COLISTIN [listing 2 of 2 here]
Activity [4]: 70%
Activity [5]: 90%
